Usually pA2 stands for the negative logarithm of the molar antagonist concentration that doubles the agonist concentration needed for the same response. Read a high pA2 as higher antagonist potency.

The values below come from ChEMBL document CHEMBL1139009, “Analogues of neurohypophyseal hormones, oxytocin and arginine vasopressin, conformationally restricted in the N-terminal part of the molecule” (J Med Chem, 2006).

Some results are limits rather than exact numbers.

Sequence of Vasopressin V1a receptor (Rattus norvegicus) (P30560 whole entry, looked up): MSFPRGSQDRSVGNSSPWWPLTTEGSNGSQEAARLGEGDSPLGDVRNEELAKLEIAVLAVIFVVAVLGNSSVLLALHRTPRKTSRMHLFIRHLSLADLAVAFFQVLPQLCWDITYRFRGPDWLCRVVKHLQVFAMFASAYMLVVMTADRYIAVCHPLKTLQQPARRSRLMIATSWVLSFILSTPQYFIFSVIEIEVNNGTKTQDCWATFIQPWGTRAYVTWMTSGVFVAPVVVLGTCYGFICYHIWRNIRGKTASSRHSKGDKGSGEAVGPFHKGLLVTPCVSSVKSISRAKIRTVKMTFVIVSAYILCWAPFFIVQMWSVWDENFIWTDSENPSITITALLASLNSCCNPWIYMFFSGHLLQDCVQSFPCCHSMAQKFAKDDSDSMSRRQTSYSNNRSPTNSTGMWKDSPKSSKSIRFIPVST

The target in one test is T1, Oxytocin receptor (Rattus norvegicus) (UniProt P70536).
T1 sequence (whole entry): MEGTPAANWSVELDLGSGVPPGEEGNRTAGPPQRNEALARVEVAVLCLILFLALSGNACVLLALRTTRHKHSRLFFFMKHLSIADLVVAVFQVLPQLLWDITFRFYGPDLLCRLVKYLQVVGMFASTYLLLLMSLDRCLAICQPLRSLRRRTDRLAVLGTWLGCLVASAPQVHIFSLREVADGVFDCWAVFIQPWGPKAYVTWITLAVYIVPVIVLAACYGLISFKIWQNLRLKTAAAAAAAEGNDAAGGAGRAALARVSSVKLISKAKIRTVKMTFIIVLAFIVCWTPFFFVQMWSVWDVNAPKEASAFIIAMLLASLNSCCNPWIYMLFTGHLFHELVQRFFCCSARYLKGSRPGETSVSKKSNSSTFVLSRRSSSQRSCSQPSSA
As to the kind of experiment: (§1) Uterotonic activity against OT receptor in Wistar rat in absence of magnesium. It counts as functional. An outline of the steps: (§2)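 Isolated uterus from female Wistar rats estrogenized 48 h beforehand, tested in vitro without magnesium ions. Synthetic oxytocin served as standard. Dose-response curves from single administrations or cumulative dosing without washing. Values are means of three to five separate experiments.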
Turning to `CC(C)[C@@H]1NC(=O)[C@H](C)N(Cc2ccccc2)C(=O)[C@H](Cc2ccc(O)cc2)NC(=O)CC2(CCCCC2)SSC[C@H](C(=O)N2CCC[C@H]2C(=O)N[C@@H](CCCN=C(N)N)C(=O)NCC(N)=O)NC(=O)[C@H](CC(N)=O)NC1=O`, the Activity stood at 0 IU/mg.

Another test deals with T2, Oxytocin receptor (Rattus norvegicus, UniProt P70536).
T2 sequence (P70536 whole entry): T1 sequence (whole entry)
Described as §1. The class given is functional. An outline of the steps: as §2
As to `CC(C)C[C@H](NC(=O)[C@@H]1CCCN1C(=O)[C@@H]1CSSC[C@H](N)C(=O)N2CCN(C(=O)[C@@H]2Cc2ccccc2)[C@@H](Cc2ccccc2)C(=O)N[C@@H](CCC(N)=O)C(=O)N[C@@H](CC(N)=O)C(=O)N1)C(=O)NCC(N)=O` [listing 1 of 2 here], the pA2 was found to be 6.82.
The same measure, in the same setting: next, `NC(=O)CC[C@@H]1NC(=O)[C@H](Cc2ccccc2)NC(=O)[C@H](Cc2ccc(O)cc2)NC(=O)[C@@](N)(CO)CSSC[C@@H](C(=O)N2CCC[C@H]2C(=O)N[C@@H](CCCN=C(N)N)C(=O)NCC(N)=O)NC(=O)[C@H](CC(N)=O)NC1=O` [listing 1 of 2 here]: 6.4.
As to `CC(C)C[C@H](NC(=O)[C@@H]1CCCN1C(=O)[C@@H]1CSSCCC(=O)N2CCN(C(=O)[C@@H]2Cc2ccccc2)[C@@H](Cc2ccccc2)C(=O)N[C@@H](CCC(N)=O)C(=O)N[C@@H](CC(N)=O)C(=O)N1)C(=O)NCC(N)=O` [listing 1 of 2 here], the pA2 came to 6.5.
On the same count and under the same terms, next, `CC(C)C[C@H](NC(=O)[C@@H]1CCCN1C(=O)[C@@H]1CSSC2(CCCCC2)CC(=O)N2CCN(C(=O)[C@@H]2Cc2ccccc2)[C@@H](Cc2ccccc2)C(=O)N[C@@H](CCC(N)=O)C(=O)N[C@@H](CC(N)=O)C(=O)N1)C(=O)NCC(N)=O` [listing 1 of 2 here]: 6.72.

A further test is filed under the species Rattus norvegicus. The experiment in a line: Antidiuretic activity against V2 receptor in Wistar rat at antidiuresis half life of 60 min. The class given is functional, Urine.
As to `CC(C)[C@@H]1NC(=O)[C@H](C)N(Cc2ccccc2)C(=O)[C@H](Cc2ccc(O)cc2)NC(=O)CCSSC[C@@H](C(=O)N2CCC[C@H]2C(=O)N[C@@H](CCCN=C(N)N)C(=O)NCC(N)=O)NC(=O)[C@H](CC(N)=O)NC1=O`, the Activity is less than 0.04 IU/mg.
Take `CC(C)C[C@H](NC(=O)[C@@H]1CCCN1C(=O)[C@@H]1CSSC[C@H](N)C(=O)N2CCN(C(=O)[C@@H]2Cc2ccccc2)[C@@H](Cc2ccccc2)C(=O)N[C@@H](CCC(N)=O)C(=O)N[C@@H](CC(N)=O)C(=O)N1)C(=O)NCC(N)=O` [listing 2 of 2 here]: the Activity was less than 0.04 IU/mg.
The same measure, in the same setting: next, `NC(=O)CC[C@@H]1NC(=O)[C@H](Cc2ccccc2)NC(=O)[C@H](Cc2ccc(O)cc2)NC(=O)[C@@](N)(CO)CSSC[C@@H](C(=O)N2CCC[C@H]2C(=O)N[C@@H](CCCN=C(N)N)C(=O)NCC(N)=O)NC(=O)[C@H](CC(N)=O)NC1=O` [listing 2 of 2 here]: 4.5 IU/mg; `CC(C)[C@@H]1NC(=O)[C@H](C)N(Cc2ccccc2)C(=O)[C@H](Cc2ccc(O)cc2)NC(=O)[C@@H](N)CSSC[C@@H](C(=O)N2CCC[C@H]2C(=O)N[C@@H](CCCN=C(N)N)C(=O)NCC(N)=O)NC(=O)[C@H](CC(N)=O)NC1=O`: less than 0.04 IU/mg.
In the case of `CC(C)[C@@H]1NC(=O)[C@H](C)N(Cc2ccccc2)C(=O)[C@H](Cc2ccc(O)cc2)NC(=O)CC2(CCCCC2)SSC[C@@H](C(=O)N2CCC[C@H]2C(=O)N[C@@H](CCCN=C(N)N)C(=O)NCC(N)=O)NC(=O)[C@H](CC(N)=O)NC1=O`, the Activity was less than 0.04 IU/mg.
Turning to `CC(C)C[C@H](NC(=O)[C@@H]1CCCN1C(=O)[C@@H]1CSSC2(CCCCC2)CC(=O)N2CCN(C(=O)[C@@H]2Cc2ccccc2)[C@@H](Cc2ccccc2)C(=O)N[C@@H](CCC(N)=O)C(=O)N[C@@H](CC(N)=O)C(=O)N1)C(=O)NCC(N)=O` [listing 2 of 2 here], the Activity is listed as less than 0.04 IU/mg.
Same read-out and setting: the result for `CC(C)C[C@H](NC(=O)[C@@H]1CCCN1C(=O)[C@@H]1CSSCCC(=O)N2CCN(C(=O)[C@@H]2Cc2ccccc2)[C@@H](Cc2ccccc2)C(=O)N[C@@H](CCC(N)=O)C(=O)N[C@@H](CC(N)=O)C(=O)N1)C(=O)NCC(N)=O` [listing 2 of 2 here] reads less than 0.04 IU/mg.

The species named for another test is Rattus norvegicus. As to the kind of experiment: Antidiuretic activity against V2 receptor in Wistar rat at antidiuresis half life of 200 min. It counts as functional, Urine.
`NC(=O)CC[C@@H]1NC(=O)[C@H](Cc2ccccc2)NC(=O)[C@H](Cc2ccc(O)cc2)NC(=O)[C@@](N)(CO)CSSC[C@@H](C(=O)N2CCC[C@H]2C(=O)N[C@@H](CCCN=C(N)N)C(=O)NCC(N)=O)NC(=O)[C@H](CC(N)=O)NC1=O` [listing 2 of 2 here] showed an Activity of 22.5 IU/mg.

A further test has as its target Vasopressin V1a receptor (Rattus norvegicus) (UniProt P30560). As to the kind of experiment: Pressor activity against V1a receptor in Wistar rat.
On to `CC(C)C[C@H](NC(=O)[C@@H]1CCCN1C(=O)[C@H]1CSSCCC(=O)N2CCN(C(=O)[C@@H]2Cc2ccccc2)[C@@H](Cc2ccccc2)C(=O)N[C@@H](CCC(N)=O)C(=O)N[C@@H](CC(N)=O)C(=O)N1)C(=O)NCC(N)=O`, for which the pressor activity was 0 IU/mg.
The molecule `CC(C)[C@@H]1NC(=O)[C@H](C)N(Cc2ccccc2)C(=O)[C@H](Cc2ccc(O)cc2)NC(=O)CC2(CCCCC2)SSC[C@H](C(=O)N2CCC[C@H]2C(=O)N[C@@H](CCCN=C(N)N)C(=O)NCC(N)=O)NC(=O)[C@H](CC(N)=O)NC1=O` came in with a pressor activity of 0 IU/mg.
The same measure, in the same setting: the result for `CC(C)C[C@H](NC(=O)[C@@H]1CCCN1C(=O)[C@H]1CSSC2(CCCCC2)CC(=O)N2CCN(C(=O)[C@@H]2Cc2ccccc2)[C@@H](Cc2ccccc2)C(=O)N[C@@H](CCC(N)=O)C(=O)N[C@@H](CC(N)=O)C(=O)N1)C(=O)NCC(N)=O` reads 0 IU/mg; that for `CC(C)C[C@H](NC(=O)[C@@H]1CCCN1C(=O)[C@H]1CSSC[C@@H](N)C(=O)N2CCN(C(=O)[C@@H]2Cc2ccccc2)[C@@H](Cc2ccccc2)C(=O)N[C@@H](CCC(N)=O)C(=O)N[C@@H](CC(N)=O)C(=O)N1)C(=O)NCC(N)=O`, 0 IU/mg.
In the case of `CC(C)[C@@H]1NC(=O)[C@H](C)N(Cc2ccccc2)C(=O)[C@H](Cc2ccc(O)cc2)NC(=O)[C@H](N)CSSC[C@H](C(=O)N2CCC[C@H]2C(=O)N[C@@H](CCCN=C(N)N)C(=O)NCC(N)=O)NC(=O)[C@H](CC(N)=O)NC1=O`, the pressor activity was 0 IU/mg.
The same measure, in the same setting: next, `CC(C)[C@@H]1NC(=O)[C@H](C)N(Cc2ccccc2)C(=O)[C@H](Cc2ccc(O)cc2)NC(=O)CCSSC[C@H](C(=O)N2CCC[C@H]2C(=O)N[C@@H](CCCN=C(N)N)C(=O)NCC(N)=O)NC(=O)[C@H](CC(N)=O)NC1=O`: 0 IU/mg.
Still for that read-out and setting: next, `NC(=O)CC[C@@H]1NC(=O)[C@H](Cc2ccccc2)NC(=O)[C@H](Cc2ccc(O)cc2)NC(=O)[C@@](N)(CO)CSSC[C@H](C(=O)N2CCC[C@H]2C(=O)N[C@@H](CCCN=C(N)N)C(=O)NCC(N)=O)NC(=O)[C@H](CC(N)=O)NC1=O`: 0.18 IU/mg.
